Values joined by “and” are separate entries in the source; they are usually repeats but may differ in a detail not shown here. Identical values can stand only once.
How the values were obtained:
[1] = tested on: Mus musculus; assay: Anticonvulsant activity against tonic phase of the audiogenic seizures in DBA / 2 mice 30 min after ip administration at a dose range 10-66 uM/kg; assay type: functional; details: 0.5 h
How it was run: (§1)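 Groups of 10 DBA/2 mice of either sex; drug ip (0.1 mL/10 g) as fresh solution in 50% DMSO/50% saline, 30 min before auditory stimulation (12-16 kHz, 109 dB, 60 s or until tonic extension) under perspex dome after 60 s habituation. Latency and incidence of wild running, clonic and tonic phases scored; ED50 (95% confidence limits) by Litchfield-Wilcoxon.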

[2] = tested on: Mus musculus; assay: Anticonvulsant activity against clonic phase of the audiogenic seizures in DBA / 2 mice 30 min after ip administration at a dose range 10-66 uM/kg; assay type: functional; details: 0.5 h; how it was run: as §1
[3] = tested on: Mus musculus; assay: Anticonvulsant activity against the clonic seizures induced by icv injection of AMPA in DBA / 2 mice at a dose range of 10-66 uM/kg; assay type: functional; details: central
[4] = tested on: Mus musculus; assay: Anticonvulsant activity against the tonic seizures induced by icv injection of AMPA in DBA / 2 mice at a dose range of 10-66 uM/kg; assay type: functional; details: central
[5] = species: Mus musculus; assay: Audiogenic seizures after concomitant treatment with Flumazenil (24.72 uM) in DBA / 2 mice clonic phase; assay type: functional
[6] = species: Mus musculus; assay: Audiogenic seizures after concomitant treatment with Flumazenil (24.72 uM) in DBA / 2 mice tonic phase; assay type: functional
[7] = species: Mus musculus; assay: Audiogenic seizures after concomitant treatment with Flumazenil (8.24 uM) in DBA / 2 mice clonic phase; assay type: functional
[8] = species: Mus musculus; assay: Audiogenic seizures after concomitant treatment with Flumazenil (8.24 uM) in DBA / 2 mice tonic phase; assay type: functional
[9] = Relative lipophilicity of compound; assay type: physicochemical; details: reversed-phase TLC, acetone/water 2:1
How it was run: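 Reversed-phase TLC type lipophilicity: plates dried 105 °C 1 h, mobile phase acetone:water 2:1, 1 µL of 3 mg/mL CHCl3 solution spotted; five runs with varied positions, mean Rf converted as Rm = log[(1/Rf) - 1].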

[10] = Therapeutic index it is the ratio between TD50 and ED50 (from the clonic phase of the audiogenic seizures); details: read-out: TI
How it was run: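 Therapeutic index computed as rotarod TD50 divided by ED50 for the clonic phase of audiogenic seizures in DBA/2 mice.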

[11] = Motor toxicity in 50% of mice on locomotion assessed by Rotarod test following 30 min ip administration; assay type: organism-based; details: mouse, in vivo
How it was run: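 Male Swiss mice (20-26 g, 48-54 days), groups of 10, trained on rotarod (3 cm, 8 rpm); tested 30 min after ip dosing. Impairment = failure to stay on for 2 min; TD50 (95% confidence limits) by Litchfield-Wilcoxon.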

[12] = tested on: Mus musculus; assay: Anticonvulsant activity against tonic phase of the audiogenic seizures in DBA / 2 mice 30 min after ip administration at a dose range 3.3-100 uM/kg; assay type: functional; details: 0.5 h; how it was run: as §1
[13] = tested on: Mus musculus; assay: Anticonvulsant activity against clonic phase of the audiogenic seizures in DBA / 2 mice 30 min after ip administration at a dose range 3.3-100 uM/kg; assay type: functional; details: 0.5 h; how it was run: as §1
[14] = tested on: Mus musculus; assay: Anticonvulsant activity against the clonic seizures induced by icv injection of AMPA in DBA / 2 mice at a dose range of 10-100 uM/kg; assay type: functional; details: central
[15] = tested on: Mus musculus; assay: Anticonvulsant activity against the maximal electroshock in Swiss mice after 45 minutes pretreatment at a dose range 10-150 uM/kg; assay type: functional
How it was run: (§2)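 Swiss mice dosed ip in 50% DMSO/50% saline 45 min before ear-clip electroshock (50 mA, 20 ms pulses, 35 Hz, 400 ms). Protection = abolition of tonic hindlimb extension. Usually 4-5 doses with 8-10 mice each; ED50 (95% confidence limits) by Litchfield-Wilcoxon.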

[16] = tested on: Mus musculus; assay: Anticonvulsant activity against the tonic seizures induced by icv injection of AMPA in DBA / 2 mice at a dose range of 10-100 uM/kg; assay type: functional; details: central
[17] = tested on: Mus musculus; assay: Pentylenetetrazole-induced seizures in Swiss mice after 45 min pretreatment at a dose range 10-150 uM/kg; assay type: functional
[18] = tested on: Mus musculus; assay: Audiogenic seizures after pretreatment with Aniracetam in DBA / 2 mice clonic phase at a dose range of 10-200 uM/kg; assay type: functional
How it was run: (§3)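 DBA/2 mice pretreated with aniracetam 50 nmol icv 60 min before auditory testing, with ip 2,3-benzodiazepine; audiogenic clonic and tonic phases scored; ED50 by Litchfield-Wilcoxon.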

[19] = tested on: Mus musculus; assay: Audiogenic seizures after pretreatment with Aniracetam in DBA / 2 mice tonic phase at a dose range of 10-200 uM/kg; assay type: functional; how it was run: as §3
[20] = tested on: Mus musculus; assay: Anticonvulsant activity against tonic phase of the audiogenic seizures in DBA / 2 mice 30 min after ip administration at a dose range 3.3-66 uM/kg; assay type: functional; details: 0.5 h
How it was run: (§4)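 Groups of 10 DBA/2 mice of either sex, dosed ip (0.1 mL/10 g) with fresh solution in 50% DMSO/50% saline; 30 min later exposed under a perspex dome (after 60 s habituation) to 12-16 kHz, 109 dB sound for 60 s or until tonic extension. Scored for latency and incidence of wild running, clonus, tonus; ED50 (95% limits) by Litchfield-Wilcoxon.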

[21] = tested on: Mus musculus; assay: Anticonvulsant activity against clonic phase of the audiogenic seizures in DBA / 2 mice 30 min after ip administration at a dose range 3.3-66 uM/kg; assay type: functional; details: 0.5 h; how it was run: as §4
[22] = tested on: Mus musculus; assay: Anticonvulsant activity against the maximal electroshock in Swiss mice after 45 minutes pretreatment at a dose range 10-100 uM/kg; assay type: functional; how it was run: as §2
[23] = tested on: Mus musculus; assay: Pentylenetetrazole-induced seizures in Swiss mice after 45 min pretreatment at a dose range 10-100 uM/kg; assay type: functional
How it was run: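 Male Swiss mice (20-26 g), compound ip in 50% DMSO/50% saline 45 min before sc pentylenetetrazole at CD97 (85 mg/kg), then observed 30 min. Protection is absence of clonic spasms lasting at least 5 s. Typically 4-5 doses, 8-10 mice per dose. ED50 with 95% confidence limits by Litchfield and Wilcoxon.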

Row | Compound | ED50 [5] [µmol/kg] | ED50 [6] [µmol/kg] | ED50 [7] [µmol/kg] | ED50 [8] [µmol/kg] | Rm [9] | therapeutic index (TD50/ED50) [10] | TD50 at 0.5 h [11] [µmol/kg] | ED50 [14] [µmol/kg] | ED50 [16] [µmol/kg] | ED50 [18] [µmol/kg] | ED50 [19] [µmol/kg] | further results
1 | COc1cc2c(cc1OC)C(c1cccc(N)c1)=NNC(=O)C2 | 29.2 | 17.5 | 21 | 18.2 | -0.525 | 2.7 | 51.5 | – | – | – | – | ED50 [1]: 18.3 µmol/kg and 5.69 mg/kg; ED50 [2]: 19.3 µmol/kg and 6 mg/kg; ED50 [3]: 30.9 µmol/kg; ED50 [4]: 27.8 µmol/kg
2 | COc1cc2c(cc1OC)C(c1ccc(N)cc1)=NNC(=O)C2 | 12 | 10.2 | 14.1 | 12 | -0.602 | 3.8 | 56.8 | 32.1 | 25 | 65.2 | 58.2 | ED50 [12]: 12.6 µmol/kg and 3.92 mg/kg; ED50 [13]: 15 µmol/kg and 4.66 mg/kg; ED50 [15]: 15.9 µmol/kg; ED50 [17]: 22.6 µmol/kg
3 | CC1=NN=C(c2ccc(N)cc2)c2cc3c(cc2C1)OCO3 [GYKI-52466] | 39.5 | 29.7 | 37.8 | 26.7 | -0.298 | – | 76.1 | 57.5 | 40.5 | 134 | 100 | ED50 [20]: 25.3 µmol/kg and 7.41 mg/kg; ED50 [21]: 35.8 µmol/kg and 10.5 mg/kg; ED50 [22]: 35.7 µmol/kg; ED50 [23]: 68.3 µmol/kg
